# From ChEMBL document CHEMBL1629654, “Breakthrough Aspergillus fumigatus and Candida albicans double infection during caspofungin treatment: laboratory characteristics and implication for susceptibility testing” (2009)
# Assays:
# Assay type in all cases: functional
# Candida albicans [1] = test: Antimicrobial activity against Candida albicans isolate C after 48 hrs by EUCAST microdilution method
# How it was run: (§1)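 EUCAST broth microdilution, plates read spectrophotometrically at 490 nm. MIC is the lowest dilution giving 50% growth inhibition. C. krusei […] control included in each run.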
# Candida albicans [2] = test: Antimicrobial activity against Candida albicans isolate R after 48 hrs by microdilution method
# How it was run: (§2)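 Broth microdilution in microtiter plates, read spectrophotometrically at 490 nm. MIC taken as the lowest drug dilution giving 50% growth inhibition. C. krusei […] run as control in each run. Read at 24 h and 48 h; trailing growth noted at 48 h.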
# Candida albicans [3] = test: Antimicrobial activity against Candida albicans isolate C after 24 hrs by microdilution method; how it was run: as §2
# Candida albicans [4] = test: Antimicrobial activity against Candida albicans isolate R after 48 hrs by EUCAST microdilution method; how it was run: as §1
# Candida albicans [5] = test: Antimicrobial activity against Candida albicans isolate R after 24 hrs by microdilution method; how it was run: as §2
# Candida albicans [6] = test: Antimicrobial activity against Candida albicans isolate C after 48 hrs by microdilution method; how it was run: as §2
SMILES,MIC (Candida albicans [1]) [µg/mL],MIC (Candida albicans [2]) [µg/mL],MIC (Candida albicans [3]) [µg/mL],MIC (Candida albicans [4]) [µg/mL],MIC (Candida albicans [5]) [µg/mL],MIC (Candida albicans [6]) [µg/mL]
CCC(C)n1ncn(-c2ccc(N3CCN(c4ccc(OCC5COC(Cn6cncn6)(c6ccc(Cl)cc6Cl)O5)cc4)CC3)cc2)c1=O (stereo not drawn) [ITRACONAZOLE],≤ 0.03,≤ 0.03,≤ 0.03,≤ 0.03,≤ 0.03,≤ 0.03
CC[C@@H]([C@H](C)O)n1ncn(-c2ccc(N3CCN(c4ccc(OC[C@@H]5CO[C@@](Cn6cncn6)(c6ccc(F)cc6F)C5)cc4)CC3)cc2)c1=O [POSACONAZOLE],≤ 0.03,≤ 0.03,≤ 0.03,≤ 0.03,≤ 0.03,≤ 0.03
C[C@@H](c1ncncc1F)[C@](O)(Cn1cncn1)c1ccc(F)cc1F [VORICONAZOLE],≤ 0.125,≤ 0.03,≤ 0.03,≤ 0.03,≤ 0.03,≤ 0.03
